Test [1] deals with cGMP-inhibited 3',5'-cyclic phosphodiesterase 3A (Homo sapiens, UniProt Q14432). The experiment in a line: Inhibition of PDE3A (M1 to Q1141 residues) (unknown origin) using FAM-cAMP as substrate incubated for 45 mins by TR-FRET IMAP assay. The procedure, abridged:
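Full-length PDE3A at 1.6 nM with 50 nM FAM-cAMP, 45 min reaction. Buffer 50 mM Tris-HCl pH 7.5, 8.3 mM MgCl2, 1.7 mM EGTA, 0.05% BSA. Compounds run as a concentration curve with a top final concentration of 100 μM. DMSO and 10 μM trequinsin served as controls. TR-FRET read at Ex 337 nm, Em 520/490 nm.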

Test [2] can be described thus: Selectivity ratio of inhibition for PDE3A (M1 to Q1141 residues) (unknown origin) by IMAP assay to inhibition for PDE3B (M1 to E1112 residues) (unknown origin) by IMAP assay.
Test [3] has as its target T1, cGMP-inhibited 3',5'-cyclic phosphodiesterase 3B (Homo sapiens, UniProt Q13370). The experiment in a line: Inhibition of PDE3B (unknown origin) expression in adipocytes assessed as reduction in lipid hydrolysis at 10 uM. It is filed as cell-based.
Target sequence in this assay (Q13370 whole entry, looked up, the tested form may be a part): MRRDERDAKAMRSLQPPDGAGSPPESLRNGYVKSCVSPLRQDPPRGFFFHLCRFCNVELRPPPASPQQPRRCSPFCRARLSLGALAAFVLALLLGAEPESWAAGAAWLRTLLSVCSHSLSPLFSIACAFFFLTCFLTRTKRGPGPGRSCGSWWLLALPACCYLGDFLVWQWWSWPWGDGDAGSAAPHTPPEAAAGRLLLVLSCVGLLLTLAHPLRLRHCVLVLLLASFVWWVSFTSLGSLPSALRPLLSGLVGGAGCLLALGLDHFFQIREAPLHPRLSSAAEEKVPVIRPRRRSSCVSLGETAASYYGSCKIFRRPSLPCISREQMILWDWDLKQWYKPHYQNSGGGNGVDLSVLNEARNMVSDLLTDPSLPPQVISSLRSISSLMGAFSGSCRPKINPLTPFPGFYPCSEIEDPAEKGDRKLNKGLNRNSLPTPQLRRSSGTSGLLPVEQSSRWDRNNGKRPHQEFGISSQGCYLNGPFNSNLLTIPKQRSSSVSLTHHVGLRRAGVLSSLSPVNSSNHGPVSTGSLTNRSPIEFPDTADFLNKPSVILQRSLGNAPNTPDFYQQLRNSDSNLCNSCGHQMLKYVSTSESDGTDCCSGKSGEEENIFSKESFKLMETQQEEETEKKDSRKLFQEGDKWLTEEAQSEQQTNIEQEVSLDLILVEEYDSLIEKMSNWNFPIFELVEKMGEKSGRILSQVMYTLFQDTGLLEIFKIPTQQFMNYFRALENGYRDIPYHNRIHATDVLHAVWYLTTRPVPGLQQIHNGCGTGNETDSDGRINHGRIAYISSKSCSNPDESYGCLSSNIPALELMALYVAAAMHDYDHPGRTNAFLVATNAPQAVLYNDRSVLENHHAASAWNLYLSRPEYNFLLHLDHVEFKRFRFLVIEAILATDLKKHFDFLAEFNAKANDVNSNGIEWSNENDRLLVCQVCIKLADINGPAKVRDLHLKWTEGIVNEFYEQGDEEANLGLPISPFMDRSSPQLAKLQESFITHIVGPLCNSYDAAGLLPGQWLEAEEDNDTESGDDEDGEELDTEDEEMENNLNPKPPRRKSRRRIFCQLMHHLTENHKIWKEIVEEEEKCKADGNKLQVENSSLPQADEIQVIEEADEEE
A short description of test [4]: Selectivity ratio of inhibition for PDE3A (M1 to Q1141 residues) (unknown origin) by RF-MS assay to inhibition for PDE3B (M1 to E1112 residues) (unknown origin) by RF-MS assay.
Test [5] has as its target T1, cGMP-inhibited 3',5'-cyclic phosphodiesterase 3B. The experiment in a line: Inhibition of full-length PDE3B (M1 to E1112 residues) (unknown origin) using FAM-cAMP as substrate incubated for 120 mins by TR-FRET IMAP assay. The procedure, abridged: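 Buffer 50 mM Tris-HCl pH 7.5, 8.3 mM MgCl2, 1.7 mM EGTA, 0.05% BSA. Compounds run as a concentration curve with a top final concentration of 100 μM. DMSO and 10 μM trequinsin served as controls. Terbium TR-FRET ratio read at 520:490 nm.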
Target sequence in this assay (Q13370 whole entry, the tested form may be a part): as the sequence (Q13370 whole entry, looked up, the tested form may be a part) above
In general terms: TR-FRET usually uses a lanthanide donor and a delayed reading to cut background.

Molecules are shown by their SMILES. Active and inactive are the calls of the source. The calls are words filed in the database; no cut-off is given here.

Sequence of cGMP-inhibited 3',5'-cyclic phosphodiesterase 3A (Q14432 whole entry, the tested form may be a part): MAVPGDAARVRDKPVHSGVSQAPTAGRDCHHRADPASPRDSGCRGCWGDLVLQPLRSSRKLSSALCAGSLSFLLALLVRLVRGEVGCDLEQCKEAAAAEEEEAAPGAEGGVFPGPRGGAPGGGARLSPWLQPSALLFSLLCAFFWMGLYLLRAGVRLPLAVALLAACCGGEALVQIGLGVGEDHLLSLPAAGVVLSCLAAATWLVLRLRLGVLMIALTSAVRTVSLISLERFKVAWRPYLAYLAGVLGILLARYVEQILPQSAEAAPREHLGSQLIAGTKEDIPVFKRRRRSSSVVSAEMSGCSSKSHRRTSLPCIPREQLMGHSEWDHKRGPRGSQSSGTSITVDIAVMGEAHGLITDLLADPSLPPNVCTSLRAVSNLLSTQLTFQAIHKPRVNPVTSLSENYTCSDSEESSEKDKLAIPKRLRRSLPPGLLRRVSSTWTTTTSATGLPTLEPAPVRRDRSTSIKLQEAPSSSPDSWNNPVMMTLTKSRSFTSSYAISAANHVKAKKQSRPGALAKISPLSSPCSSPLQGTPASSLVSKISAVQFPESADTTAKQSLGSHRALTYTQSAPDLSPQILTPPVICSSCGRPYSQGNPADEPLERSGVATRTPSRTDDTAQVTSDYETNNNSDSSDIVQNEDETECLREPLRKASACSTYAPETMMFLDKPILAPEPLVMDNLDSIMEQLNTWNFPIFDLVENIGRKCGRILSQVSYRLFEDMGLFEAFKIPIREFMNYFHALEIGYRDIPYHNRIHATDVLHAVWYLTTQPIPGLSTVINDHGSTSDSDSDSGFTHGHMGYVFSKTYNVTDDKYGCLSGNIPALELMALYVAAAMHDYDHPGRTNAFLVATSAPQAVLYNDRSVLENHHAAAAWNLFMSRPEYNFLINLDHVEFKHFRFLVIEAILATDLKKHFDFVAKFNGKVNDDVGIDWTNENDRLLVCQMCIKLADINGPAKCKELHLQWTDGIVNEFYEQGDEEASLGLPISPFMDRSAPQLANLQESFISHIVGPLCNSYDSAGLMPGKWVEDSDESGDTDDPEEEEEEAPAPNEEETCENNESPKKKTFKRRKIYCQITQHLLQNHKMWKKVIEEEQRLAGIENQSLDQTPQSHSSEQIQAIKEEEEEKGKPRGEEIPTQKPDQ

Regarding `CNC(=O)[C@@H](NC(=O)c1cc(NC(=O)c2cc(C)c3ccccc3n2)cc(B(O)O)c1)C1CCCCC1`, the figures for the IC50 in test [1] and in test [5] were 5.01 nM and 7.94 nM, respectively. In addition, the Selectivity ratio in test [2] is 0.7; in test [4], 1.1. For the same compound, in test [3], the inhibition entry is “Active”.
Regarding `CC1CC(=O)NN=C1c1ccc(NC2=C(Cc3cccc(-c4ccccc4)c3)C(=O)CCC2)cc1` (centres undefined), in test [3], the inhibition entry was “Active”.
For `COCC(C)NC(=O)c1cc(NC(=O)c2cc(OC)c3ccc(OC)cc3n2)cc(B(O)O)c1` (centres undefined), the IC50 (as a rule, the concentration that inhibits the measured activity by half) is greater than 100000 nM in test [1] and 316 nM in test [5]. In addition, the Selectivity ratio in test [2] is greater than 300; in test [4], 46. Besides, the inhibition result in test [3] is “Active”.
Regarding `CNC(=O)[C@@H](NC(=O)c1cc(NC(=O)c2cc(OC)c3ccc(OC)cc3n2)cc(B(O)O)c1)C1CCCCC1`, the 50% inhibitory concentration (IC50) in test [1] was 1000 nM; in test [5], 79.4 nM. For the same compound, the results for the Selectivity ratio in test [2] and in test [4] were 12 and 26, respectively.
For the compound `COc1ccc2c(OC)cc(C(=O)Nc3cc(B(O)O)cc(C(=O)NCC(C)C)c3)nc2c1`, the IC50 in test [1] was 25100 nM; in test [5], 1580 nM. The results for the Selectivity ratio in test [2] and in test [4] were 14 and 56, respectively.
For `COc1ccc2c(OC)cc(C(=O)Nc3cc(B(O)O)cc(C(N)=O)c3)nc2c1` the same measures were greater than 100000 nM, 2000 nM, greater than 51 and 45.
Regarding `CNC(=O)[C@@H](NC(=O)c1cc(NC(=O)c2cc(OC)c3ccccc3n2)cc(B(O)O)c1)C1CCCCC1`, the IC50 in test [1] is 251 nM; in test [5], 158 nM. Also, the values for the Selectivity ratio in test [2] and in test [4] were 1.6 and 2.3, respectively.
As to `CCNC(=O)N1CCCCC(NC(=O)c2cc(O)cc(NC(=O)c3cc(C)cc(C)c3OC)c2)C1` (centres undefined), the IC50 in test [1] was 31600 nM; in test [5], 39800 nM. Besides, the Selectivity ratio was 0.8 in test [2] and 1 in test [4].
For `COc1ccc2c(OC)cc(C(=O)Nc3cccc(B(O)O)c3)nc2c1`, the figures for the IC50 in test [1] and in test [5] were 12600 nM and 10000 nM, respectively. The Selectivity ratio in test [2] was found to be 1.4; in test [4], 4.2.
`CNC(=O)[C@H](NC(=O)c1cc(NC(=O)c2nc(C)ncc2OC)cc(B(O)O)c1)C1CCCCC1`: the IC50 in test [1] and in test [5] was 31600 nM in each case. Besides, the Selectivity ratio in test [2] and in test [4] was 0.8 throughout.
Regarding `CNC(=O)[C@H](NC(=O)c1cc(NC(=O)c2cc(Cl)cc3c2OCC(=O)N3)cc(B(O)O)c1)C1CCCCC1`, the IC50 in test [1] was 6310 nM; in test [5] it was 1580 nM. In addition, the Selectivity ratio was found to be 3.3 in test [2] and 7 in test [4].
For the compound `CNC(=O)[C@H](NC(=O)c1cc(NC(=O)c2cc(C)cc(C)c2OC)cc(B(O)O)c1)C1CCCCC1`, the figures for the IC50 in test [1] and in test [5] were 2000 nM and 794 nM, respectively. Also, the Selectivity ratio in test [2] was found to be 2.6; in test [4] it was 6.6.
On to `COc1ccc2c(OC)cc(C(=O)Nc3cc(B(O)O)cc(C(=O)N(C)Cc4ccccc4)c3)nc2c1`, for which the IC50 in test [1] is 15800 nM; in test [5] it was 631 nM. Besides, the Selectivity ratio in test [2] worked out at 21; in test [4], 62.
In the case of `CNC(=O)[C@@H](NC(=O)c1cc(NC(=O)c2ccc3ccccc3n2)cc(B(O)O)c1)C1CCCCC1`, the IC50 was 20 nM in test [1] and 50.1 nM in test [5]. The Selectivity ratio in test [2] and in test [4] was 0.5 throughout.
Consider `COc1ccc2c(OC)cc(C(=O)Nc3cc(B(O)O)cc(C(=O)N[C@@H](C(N)=O)C(C)C)c3)nc2c1`, for which the IC50 was 15800 nM in test [1] and 2000 nM in test [5]. For the same compound, the Selectivity ratio in test [2] was determined as 8.5; in test [4], 16.
Take `COc1ccc2c(OC)cc(C(=O)Nc3cc(B(O)O)cc(C(=O)O)c3)nc2c1`: the IC50 in test [1] was 7940 nM; in test [5], 2510 nM. Moreover, the results for the Selectivity ratio in test [2] and in test [4] were 3 and 5, respectively.
On to `COC(=O)c1cc(NC(=O)c2cc(OC)c3ccc(OC)cc3n2)cc(B(O)O)c1`, for which the IC50 in test [1] is greater than 100000 nM; in test [5], 2000 nM. Also, the figures for the Selectivity ratio in test [2] and in test [4] were greater than 52 and greater than 177, respectively.
Taken in the same sequence, the figures for `COc1ccc2c(OC)cc(C(=O)Nc3cc(B(O)O)cc(C(=O)N4CCCC4)c3)nc2c1` were 31600 nM, 794 nM, 46 and 46.
As to `CNC(=O)[C@H](NC(=O)c1cc(NC(=O)C(C)Oc2c(C)cccc2C)cc(B(O)O)c1)C1CCCCC1` (some centres undefined), the IC50 was 79400 nM in test [1] and 25100 nM in test [5]. The Selectivity ratio in test [2] stood at 3.3; in test [4], 4.7.
Take `CNC(=O)[C@@H](NC(=O)c1cc(NC(=O)c2ccc3ccncc3n2)cc(B(O)O)c1)C1CCCCC1`: the IC50 in test [1] is 158 nM; in test [5], 316 nM. Moreover, the Selectivity ratio turned out to be 0.5 in test [2] and 0.7 in test [4].

For the origin of these results see ChEMBL document CHEMBL5537199, “Discovery and SAR Study of Boronic Acid-Based Selective PDE3B Inhibitors from a Novel DNA-Encoded Library” (J Med Chem, 2024).
